Experimental data from different studies.
Protocols differ between the studies behind these lines.
Action: inhibitor
MET M1250T: Hepatocyte growth factor receptor (MET, Homo sapiens, UniProt P08581, M1250T)
MET: Hepatocyte growth factor receptor (MET, Homo sapiens, UniProt P08581)

COc1cc2ncnc(Nc3ccc(Oc4ccccc4)cc3C)c2cc1OC  inhibition (MET M1250T; enzyme activity; 1 µM): -1%
CNC(=O)c1cc(Oc2ccc(NC(=O)Nc3ccc(Cl)c(C(F)(F)F)c3)cc2)ccn1  inhibition (MET; enzyme activity; 0.3 µM): -22%
CN1CC(Oc2cnc(C#N)cc2-c2ccn3nc(NC(=O)C4CC4)cc3c2)C1  inhibition (MET; enzyme activity; 1 µM): -19%
CSc1nc(C)c(-c2ccnc(Nc3ccc(N4CCOCC4)cc3)c2)[nH]1  inhibition (MET; cell-free assay; 10 µM): 28.2%
CN(C)C1CCN(CC#Cc2nn(C3CCCC3)c3nc(NCc4ccccc4)ncc23)C1 (stereo not shown)  inhibition (MET; enzyme activity, FRET; 0.1 µM): 6%
CNC(=O)c1cc2c(Oc3ccc(NC(=O)C4(C(=O)Nc5ccc(F)cc5)CC4)cc3)ccnc2cc1OC  inhibition (MET M1250T; enzyme activity, radiometric; 1 µM): 99%
COc1cc2ncnc(Nc3ccc(Oc4ccccc4)c(C)c3C)c2cc1OC  inhibition (MET M1250T; enzyme activity; 1 µM): -2%
C=CC(=O)Nc1cc(Nc2nccc(Nc3cc(Cl)c(F)cc3C(C)(C)O)n2)c(OC)cc1N1CC[C@@H](N(C)C)C1  inhibition (MET; enzyme activity; 1 µM): 30%
CC/C(=N\NC(=O)NCc1cccc(O)c1)c1ccc(O)c(C)c1O  inhibition (MET; enzyme activity; 0.1 µM): 1.1%
CS(=O)(=O)Nc1cccc(-c2csc(NC(=O)CSc3nc4nccnc4c(=O)n3CCc3ccccc3)n2)c1  inhibition (MET; enzyme activity; 10 µM): 1%
